Measurements pooled from the literature.
Lines come from different studies, so protocols differ.

SMILES | target or system | assay | setting | endpoint | result
CC(C)C[C@H](NC(=O)[C@H](CCCCN)NC(=O)[C@H](CC(C)C)NC(=O)[C@H](Cc1ccccc1)NC(=O)[C@H](CC(C)C)NC(=O)[C@H](CCCCN)NC(=O)[C@H](CCCCN)NC(=O)[C@H](CC(C)C)NC(=O)[C@H](CC(C)C)NC(=O)[C@H](CCCCN)NC(=O)[C@@H](N)CCCNC(=N)N)C(=O)N[C@@H](CCCCN)C(=O)N[C@@H](CCCCN)C(N)=O | A549 | cell growth or viability, MTT | 24 h | IC50 | 164 µM
Cc1c(Cl)c(=O)oc2cc(OCCCC[Se]C#N)ccc12 | A549 | cell growth or viability, SRB |  | GI50 | 12 µM
CC(C)(C)c1cccc(C=Nc2ccc(SCc3cc(=O)c(O)co3)cc2)c1 |  | ABTS scavenging, absorbance |  | IC50 | 15 µM
CC[C@H](C)[C@H](NC(=O)[C@H](CCCCN)NC(=O)[C@H](CCCCN)NC(=O)[C@H](CCCCN)NC(=O)[C@H](CC(C)C)NC(=O)[C@H](CCCNC(=N)N)NC(=O)[C@H](CCCCN)NC(=O)[C@@H](N)CC(C)C)C(=O)N[C@@H](CCCCN)C(=O)N[C@@H](CCCCN)C(=O)N[C@@H](CC(C)C)C(=O)N[C@@H](CC(C)C)C(=O)N[C@@H](CCCCN)C(N)=O | A549 | cell growth or viability, MTT | 24 h | IC50 | 164 µM
O=c1cc(CSc2ccc(N=Cc3ccccc3C(F)(F)F)cc2)occ1O |  | ABTS scavenging, absorbance |  | IC50 | 39.8 µM
N#C[Se]CCCCOc1ccc2c(-c3ccccc3)cc(=O)oc2c1 | A549 | cell growth or viability, SRB |  | GI50 | 29 µM
O=C(Nc1ccc(Cl)cc1)Nc1cccc(-c2cn(Cc3ccc(Br)cc3)nn2)c1 | A549 | cell growth or viability, CCK-8 | 20 µM, 72 h | viability | 108%
CCOc1ccc(Nc2c3c(nc4ccccc24)CCC3)cc1 | Leishmania donovani | parasite growth | 33.33 µM, promastigote | inhibition | 81%
N.N.[Cl][Pt][Cl] | WSU-NHL | cell growth or viability, ATP luminescence | 10 µM, 72 h | inhibition | 100%
c1ccc(Oc2ccc(Nc3c4c(nc5ccccc35)CCC4)cc2)cc1 | Leishmania donovani | parasite growth | 40 µM, intracellular, amastigote | inhibition | 96%
CC(C)C[C@H](NC(=O)[C@H](CCCCN)NC(=O)[C@H](Cc1c[nH]c2ccccc12)NC(=O)[C@H](CCCCN)NC(=O)[C@H](CCCCN)NC(=O)[C@H](CC(C)C)NC(=O)[C@H](Cc1ccccc1)NC(=O)[C@H](CCCCN)NC(=O)[C@H](CCC(=O)O)NC(=O)[C@H](CC(C)C)NC(=O)[C@H](CC(C)C)NC(=O)[C@H](CCCCN)NC(=O)[C@@H](N)CCCNC(=N)N)C(N)=O | A549 | cell growth or viability, MTT | 24 h | IC50 | 76 µM
COc1ccccc1C=Nc1ccc(SCc2cc(=O)c(O)co2)cc1 |  | ABTS scavenging, absorbance |  | IC50 | 21.4 µM
